# Experiments:
# Type in all cases: functional
# [1] = tested on: Staphylococcus epidermidis; assay: Antimicrobial activity against Staphylococcus epidermidis ATCC 12228
# In short: (§1)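 Agar-dilution assay run in vitro on a panel of Gram-positive and Gram-negative bacteria, with amoxicillin as the reference drug. The MIC was taken as the minimal inhibitory concentration.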
# Staphylococcus aureus [2] = assay: Antimicrobial activity against Staphylococcus aureus ATCC 6538p; in short: as §1
# Bacillus subtilis = assay: Antimicrobial activity against Bacillus subtilis ATCC 6633; in short: as §1
# Staphylococcus aureus [3] = assay: Antimicrobial activity against methicillin-resistant Staphylococcus aureus isolate
# In short: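 In vitro conventional agar-dilution assay against a panel of Gram-positive and Gram-negative bacteria. Read-out is the minimal inhibitory concentration (MIC), with amoxicillin as the reference drug.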
# Klebsiella pneumoniae = assay: Antimicrobial activity against Klebsiella pneumoniae ATCC 10031; in short: as §1
smiles,measurement,setting,value
Cn1c([N+](=O)[O-])cnc1/C=C1\Oc2cc(Cl)ccc2C1=O,MIC,[1],> 100 µg/mL
same,MIC,Staphylococcus aureus [2],> 100 µg/mL
same,MIC,Bacillus subtilis,1.56 µg/mL
same,MIC,Staphylococcus aureus [3],> 100 µg/mL
same,MIC,Klebsiella pneumoniae,0.78 µg/mL
Cn1c([N+](=O)[O-])cnc1/C=C1\Oc2ccc(Br)cc2C1=O,MIC,[1],> 100 µg/mL
same,MIC,Staphylococcus aureus [2],> 100 µg/mL
same,MIC,Bacillus subtilis,> 100 µg/mL
same,MIC,Staphylococcus aureus [3],> 100 µg/mL
same,MIC,Klebsiella pneumoniae,3.12 µg/mL
Cn1cnc([N+](=O)[O-])c1/C=C1\Oc2ccc(I)cc2C1=O,MIC,[1],> 100 µg/mL
same,MIC,Staphylococcus aureus [2],> 100 µg/mL
same,MIC,Bacillus subtilis,> 100 µg/mL
same,MIC,Staphylococcus aureus [3],> 100 µg/mL
same,MIC,Klebsiella pneumoniae,> 100 µg/mL
COc1ccc2c(c1OC)O/C(=C\c1ncc([N+](=O)[O-])n1C)C2=O,MIC,[1],0.39 µg/mL
same,MIC,Staphylococcus aureus [2],0.78 µg/mL
same,MIC,Bacillus subtilis,0.39 µg/mL
same,MIC,Staphylococcus aureus [3],0.78 µg/mL
same,MIC,Klebsiella pneumoniae,0.2 µg/mL
Cn1c([N+](=O)[O-])cnc1/C=C1\Cc2ccccc2C1=O,MIC,[1],> 100 µg/mL
same,MIC,Staphylococcus aureus [2],> 100 µg/mL
same,MIC,Bacillus subtilis,> 100 µg/mL
same,MIC,Staphylococcus aureus [3],> 100 µg/mL
same,MIC,Klebsiella pneumoniae,0.2 µg/mL
COc1cccc2c1O/C(=C\c1ncc([N+](=O)[O-])n1C)C2=O,MIC,[1],0.78 µg/mL
same,MIC,Staphylococcus aureus [2],0.78 µg/mL
same,MIC,Bacillus subtilis,0.78 µg/mL
same,MIC,Staphylococcus aureus [3],0.78 µg/mL
same,MIC,Klebsiella pneumoniae,0.78 µg/mL
Cc1ccc2c(c1)C(=O)/C(=C/c1c([N+](=O)[O-])ncn1C)O2,MIC,[1],> 100 µg/mL
same,MIC,Staphylococcus aureus [2],> 100 µg/mL
same,MIC,Bacillus subtilis,> 100 µg/mL
same,MIC,Staphylococcus aureus [3],> 100 µg/mL
same,MIC,Klebsiella pneumoniae,> 100 µg/mL
Cc1cccc2c1O/C(=C\c1c([N+](=O)[O-])ncn1C)C2=O,MIC,[1],> 100 µg/mL
same,MIC,Staphylococcus aureus [2],> 100 µg/mL
same,MIC,Bacillus subtilis,> 100 µg/mL
same,MIC,Staphylococcus aureus [3],> 100 µg/mL
same,MIC,Klebsiella pneumoniae,> 100 µg/mL
Cn1cnc([N+](=O)[O-])c1/C=C1\Oc2ccc(Br)cc2C1=O,MIC,[1],> 100 µg/mL
same,MIC,Staphylococcus aureus [2],> 100 µg/mL
same,MIC,Bacillus subtilis,> 100 µg/mL
same,MIC,Staphylococcus aureus [3],> 100 µg/mL
same,MIC,Klebsiella pneumoniae,> 100 µg/mL
Cc1ccc2c(c1)O/C(=C\c1ncc([N+](=O)[O-])n1C)C2=O,MIC,[1],1.56 µg/mL
same,MIC,Staphylococcus aureus [2],3.12 µg/mL
same,MIC,Bacillus subtilis,0.78 µg/mL
same,MIC,Staphylococcus aureus [3],1.56 µg/mL
same,MIC,Klebsiella pneumoniae,0.39 µg/mL
Cn1c([N+](=O)[O-])cnc1/C=C1\Oc2ccccc2C1=O,MIC,[1],3.12 µg/mL
same,MIC,Staphylococcus aureus [2],3.12 µg/mL
same,MIC,Bacillus subtilis,0.78 µg/mL
same,MIC,Staphylococcus aureus [3],6.25 µg/mL
same,MIC,Klebsiella pneumoniae,0.39 µg/mL
COc1ccc2c(c1)O/C(=C\c1c([N+](=O)[O-])ncn1C)C2=O,MIC,[1],> 100 µg/mL
same,MIC,Staphylococcus aureus [2],> 100 µg/mL
same,MIC,Bacillus subtilis,> 100 µg/mL
same,MIC,Staphylococcus aureus [3],> 100 µg/mL
same,MIC,Klebsiella pneumoniae,> 100 µg/mL
Cn1c([N+](=O)[O-])cnc1/C=C1\Oc2ccc([N+](=O)[O-])cc2C1=O,MIC,[1],6.25 µg/mL
same,MIC,Staphylococcus aureus [2],12.5 µg/mL
same,MIC,Bacillus subtilis,12.5 µg/mL
same,MIC,Staphylococcus aureus [3],12.5 µg/mL
same,MIC,Klebsiella pneumoniae,6.25 µg/mL
CC1(C)S[C@@H]2[C@H](NC(=O)[C@H](N)c3ccc(O)cc3)C(=O)N2[C@H]1C(=O)O [AMOXICILLIN],MIC,[1],0.195 µg/mL
same,MIC,Staphylococcus aureus [2],0.195 µg/mL
same,MIC,Bacillus subtilis,12.5 µg/mL
same,MIC,Staphylococcus aureus [3],12.5 µg/mL
same,MIC,Klebsiella pneumoniae,> 100 µg/mL
Cn1cnc([N+](=O)[O-])c1/C=C1\Oc2ccc([N+](=O)[O-])cc2C1=O,MIC,[1],> 100 µg/mL
same,MIC,Staphylococcus aureus [2],> 100 µg/mL
same,MIC,Bacillus subtilis,> 100 µg/mL
same,MIC,Staphylococcus aureus [3],> 100 µg/mL
same,MIC,Klebsiella pneumoniae,> 100 µg/mL
COc1ccc2c(c1)O/C(=C\c1ncc([N+](=O)[O-])n1C)C2=O,MIC,[1],1.56 µg/mL
same,MIC,Staphylococcus aureus [2],1.56 µg/mL
same,MIC,Bacillus subtilis,0.78 µg/mL
same,MIC,Staphylococcus aureus [3],1.56 µg/mL
same,MIC,Klebsiella pneumoniae,0.39 µg/mL

# — ChEMBL document CHEMBL1140548, “Synthesis, antibacterial activity, and quantitative structure-activity relationships of new (Z)-2-(nitroimidazolylmethylene)-3(2H)-benzofuranone derivatives” (2007)
